Drawing on ChEMBL document CHEMBL1128719, “The synthesis, structure-activity, and structure-side effect relationships of a series of 8-alkoxy- and 5-amino-8-alkoxyquinolone antibacterial agents” (J Med Chem, 1995), this text covers MIC for 7 molecules.

SMILES strings stand for the structures. In brackets after ≈: the same amount, converted by molar mass.

Common to all, as to assay type: functional
The subject of one assay is Bacteroides fragilis. As to the kind of experiment: In vitro antibacterial activity against Bacteroides fragilis BFA. An outline of the steps:
(§1)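 Microtitration (microdilution) MIC determination in μg/mL against a panel of Gram-positive, Gram-negative and anaerobic organisms. Values come from duplicate or triplicate experiments and are stated accurate to ±50%.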

The next assay has as its system Clostridioides difficile. As to the kind of experiment: In vitro antibacterial activity was tested for Clostridium diff CD1-1.
The subject of another assay is Clostridium perfringens. As to the kind of experiment: In vitro antibacterial activity against Clostridium perfringens CP 3-1.
Assay [1] has as its system Peptoniphilus asaccharolyticus. The experiment in a line: In vitro antibacterial activity was tested for Pepto asac PA 3-1. An outline of the steps: as §1
For the next assay, the system named is Cutibacterium acnes. As to the kind of experiment: In vitro antibacterial activity was tested for Propion acnes PA5-1. An outline of the steps: as §1
Assay [2] has as its system Escherichia coli. As to the kind of experiment: In vitro antibacterial activity was tested for Escherichia coli H560. An outline of the steps: as §1
Assay [3] has as its system Escherichia coli. The experiment in a line: In vitro antibacterial activity was tested for Escherichia coli Vogel. An outline of the steps: as §1
The test system of the next assay is Enterobacter cloacae. As to the kind of experiment: In vitro antibacterial activity was tested for Enterobacter cloacae HA2646.
The test system of another assay is Klebsiella pneumoniae. As to the kind of experiment: In vitro antibacterial activity was tested for Klebsiella pneumoniae MGH-2. An outline of the steps: as §1
A further assay relates to Providencia rettgeri. As to the kind of experiment: In vitro antibacterial activity was tested for Providencia rettgeri H1771. An outline of the steps:
as §1

For the next assay, the system named is Pseudomonas aeruginosa. As to the kind of experiment: In vitro antibacterial activity was tested for Pseudomonas aeruginosa UI-18. An outline of the steps:
as §1

In assay [4] the test system is Staphylococcus aureus. The experiment in a line: In vitro antibacterial activity was tested for Staphylococcus aureus H228. An outline of the steps: as §1
For assay [5], the system named is Staphylococcus aureus. As to the kind of experiment: In vitro antibacterial activity was tested for Staphylococcus aureus UC-76. An outline of the steps:
as §1

The next assay concerns Streptococcus pneumoniae. The experiment in a line: In vitro antibacterial activity was tested for Streptococcus pneumoniae SV-1. An outline of the steps: as §1
The next assay relates to Streptococcus pyogenes. The experiment in a line: In vitro antibacterial activity was tested for Streptococcus pyogenes C203. An outline of the steps: as §1
A further assay concerns Enterococcus faecalis. The experiment in a line: In vitro antibacterial activity was tested for Streptococcus faecalis MGH-2. An outline of the steps:
as §1

The term MIC denotes the smallest concentration in the dilution series that meets the test's criterion for growth inhibition. A lower MIC goes with a more susceptible organism. Take `NC1CCCN(c2c(F)cc3c(=O)c(C(=O)O)cn(C4CC4)c3c2Cl)C1` (stereo not given): the MIC was determined as 0.2 µg/mL (≈ 0.527 µM) against Bacteroides fragilis; 0.4 µg/mL (≈ 1.05 µM) in the assay on Clostridioides difficile; 0.1 µg/mL (≈ 0.263 µM) against Clostridium perfringens; 0.4 µg/mL (≈ 1.05 µM) in [1]; 0.2 µg/mL (≈ 0.527 µM) in the assay on Cutibacterium acnes.
For `COc1c(N2CCN(C)CC2)c(F)cc2c(=O)c(C(=O)O)cn(C3CC3)c12`, the MIC amounted to 0.2 µg/mL (≈ 0.533 µM) against Bacteroides fragilis; 0.8 µg/mL (≈ 2.13 µM) against Clostridioides difficile; 0.2 µg/mL (≈ 0.533 µM) in the assay with Clostridium perfringens; 0.1 µg/mL (≈ 0.266 µM) in the assay with Escherichia coli [2]; 0.1 µg/mL (≈ 0.266 µM) in the assay with Escherichia coli [3]; 0.1 µg/mL (≈ 0.266 µM) in the assay on Enterobacter cloacae. Besides, the MIC is 0.2 µg/mL (≈ 0.533 µM) against Klebsiella pneumoniae; 1.6 µg/mL (≈ 4.26 µM) in assay [1]; 0.4 µg/mL (≈ 1.07 µM) against Providencia rettgeri; 0.8 µg/mL (≈ 2.13 µM) against Pseudomonas aeruginosa; 0.1 µg/mL (≈ 0.266 µM) in the assay on Staphylococcus aureus [4]; 0.05 µg/mL (≈ 0.133 µM) in the assay on Staphylococcus aureus [5]. The MIC was found to be 0.1 µg/mL (≈ 0.266 µM) in the assay on Streptococcus pneumoniae, 0.1 µg/mL (≈ 0.266 µM) against Streptococcus pyogenes, 0.2 µg/mL (≈ 0.533 µM) with Enterococcus faecalis and 0.4 µg/mL (≈ 1.07 µM) in the assay with Cutibacterium acnes.
As to `NC1CCCN(c2nc3c(cc2F)c(=O)c(C(=O)O)cn3C2CC2)C1` (stereo not given), the MIC is 25 µg/mL (≈ 72.2 µM) against Bacteroides fragilis; > 25 µg/mL against Clostridioides difficile; 0.8 µg/mL (≈ 2.31 µM) in the assay on Clostridium perfringens; 6.3 µg/mL (≈ 18.2 µM) in [1]; 6.3 µg/mL (≈ 18.2 µM) against Cutibacterium acnes.
As to `COc1c(N2CCC(CN)C2)c(F)cc2c(=O)c(C(=O)O)cn(C3CC3)c12` (stereo not given), the MIC with Bacteroides fragilis came out at 0.2 µg/mL (≈ 0.533 µM); in the assay on Clostridioides difficile, 0.2 µg/mL (≈ 0.533 µM); against Clostridium perfringens, 0.1 µg/mL (≈ 0.266 µM); against Escherichia coli [2] it was 0.025 µg/mL (≈ 0.0666 µM); against Escherichia coli [3], 0.05 µg/mL (≈ 0.133 µM); against Enterobacter cloacae, 0.05 µg/mL (≈ 0.133 µM). Besides, the MIC in the assay with Klebsiella pneumoniae was 0.1 µg/mL (≈ 0.266 µM); in [1], 0.2 µg/mL (≈ 0.533 µM); against Providencia rettgeri, 0.1 µg/mL (≈ 0.266 µM); in the assay with Pseudomonas aeruginosa, 0.8 µg/mL (≈ 2.13 µM); in the assay with Staphylococcus aureus [4], 0.025 µg/mL (≈ 0.0666 µM); against Staphylococcus aureus [5] it was 0.003 µg/mL (≈ 0.00799 µM). In addition, the minimum inhibitory concentration (MIC) is 0.003 µg/mL (≈ 0.00799 µM) with Streptococcus pneumoniae, 0.003 µg/mL (≈ 0.00799 µM) with Streptococcus pyogenes, 0.013 µg/mL (≈ 0.0346 µM) with Enterococcus faecalis and 0.2 µg/mL (≈ 0.533 µM) against Cutibacterium acnes.
For `CCOc1c(N2CCNC(C)C2)c(F)cc2c(=O)c(C(=O)O)cn(C3CC3)c12` (stereo not given), the MIC worked out at 3.1 µg/mL (≈ 7.96 µM) in the assay with Bacteroides fragilis; 6.3 µg/mL (≈ 16.2 µM) with Clostridioides difficile; 0.8 µg/mL (≈ 2.05 µM) against Clostridium perfringens; 0.05 µg/mL (≈ 0.128 µM) with Escherichia coli [2]; 0.1 µg/mL (≈ 0.257 µM) in the assay with Escherichia coli [3]; 0.1 µg/mL (≈ 0.257 µM) with Enterobacter cloacae. Also, the MIC against Klebsiella pneumoniae is 0.2 µg/mL (≈ 0.514 µM); in assay [1] it was 1.6 µg/mL (≈ 4.11 µM); in the assay on Providencia rettgeri it was 0.4 µg/mL (≈ 1.03 µM); against Pseudomonas aeruginosa, 3.1 µg/mL (≈ 7.96 µM); in the assay with Staphylococcus aureus [4], 0.2 µg/mL (≈ 0.514 µM); in the assay with Staphylococcus aureus [5], 0.05 µg/mL (≈ 0.128 µM). For the same molecule, the MIC in the assay with Streptococcus pneumoniae worked out at 0.05 µg/mL (≈ 0.128 µM); against Streptococcus pyogenes it was 0.2 µg/mL (≈ 0.514 µM); with Enterococcus faecalis, 0.2 µg/mL (≈ 0.514 µM); against Cutibacterium acnes, 3.1 µg/mL (≈ 7.96 µM).
For the molecule `CCOc1c(N2CCC(C)(CN)C2)c(F)c(N)c2c(=O)c(C(=O)O)cn(C3CC3)c12` (stereo not given), the MIC against Bacteroides fragilis came out at 3.1 µg/mL (≈ 7.41 µM); with Clostridioides difficile it was 6.3 µg/mL (≈ 15.1 µM); against Clostridium perfringens, 0.4 µg/mL (≈ 0.956 µM); in the assay on Escherichia coli [2], 0.1 µg/mL (≈ 0.239 µM); in the assay on Escherichia coli [3], 0.2 µg/mL (≈ 0.478 µM); with Enterobacter cloacae it was 0.4 µg/mL (≈ 0.956 µM). Also, the MIC with Klebsiella pneumoniae worked out at 0.8 µg/mL (≈ 1.91 µM); in [1] it was 0.8 µg/mL (≈ 1.91 µM); against Providencia rettgeri, 1.6 µg/mL (≈ 3.82 µM); in the assay on Pseudomonas aeruginosa, 3.1 µg/mL (≈ 7.41 µM); in the assay with Staphylococcus aureus [4], 0.1 µg/mL (≈ 0.239 µM); in the assay with Staphylococcus aureus [5] it was 0.025 µg/mL (≈ 0.0597 µM). Further, the MIC with Streptococcus pneumoniae worked out at 0.05 µg/mL (≈ 0.119 µM); against Streptococcus pyogenes, 0.1 µg/mL (≈ 0.239 µM); against Enterococcus faecalis it was 0.1 µg/mL (≈ 0.239 µM); with Cutibacterium acnes, 3.1 µg/mL (≈ 7.41 µM).
As for `CCOc1c(N2CCCC(N)C2)c(F)c(N)c2c(=O)c(C(=O)O)cn(C3CC3)c12` (stereo not given), the minimum inhibitory concentration (MIC) with Bacteroides fragilis was determined as 3.1 µg/mL (≈ 7.66 µM); in the assay with Clostridioides difficile, 6.3 µg/mL (≈ 15.6 µM); with Clostridium perfringens it was 0.4 µg/mL (≈ 0.989 µM); in the assay with Escherichia coli [2] it was 0.1 µg/mL (≈ 0.247 µM); against Escherichia coli [3], 0.2 µg/mL (≈ 0.495 µM); with Enterobacter cloacae, 0.2 µg/mL (≈ 0.495 µM). Moreover, the MIC in the assay with Klebsiella pneumoniae is 0.4 µg/mL (≈ 0.989 µM); in assay [1], 0.8 µg/mL (≈ 1.98 µM); with Providencia rettgeri it was 0.8 µg/mL (≈ 1.98 µM); with Pseudomonas aeruginosa, 3.1 µg/mL (≈ 7.66 µM); in the assay with Staphylococcus aureus [4], 0.05 µg/mL (≈ 0.124 µM); against Staphylococcus aureus [5] it was 0.013 µg/mL (≈ 0.0321 µM). In addition, the MIC with Streptococcus pneumoniae came out at 0.025 µg/mL (≈ 0.0618 µM); with Streptococcus pyogenes, 0.05 µg/mL (≈ 0.124 µM); against Enterococcus faecalis it was 0.1 µg/mL (≈ 0.247 µM); against Cutibacterium acnes, 3.1 µg/mL (≈ 7.66 µM).
